# D1 mod = allosteric modulators of human D1 dopamine receptor; P21728; HEK293 D1, CRE-luciferase, dopamine EC30 potentiation; actives deviate in either direction; B-score at 10 µM; actives 5.9% (n = 58,000);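 active = luminescence count or its row- and column-corrected plate score outside the 99.7% band of the plate's sample wells, on either side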
# AP ELISA ortho = orthogonal test for alternative complement pathway inhibitors; Human serum alternative complement pathway, LPS-coated ELISA, C3 deposition; tested in compound mixtures; inhibition, % at 5 µM; actives 0.08% (n = 62,000); AID 1235;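 active = inhibition above 30% in each of the two pooled mixtures holding the compound, so the lower value exceeds 30%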;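 also: 0% = serum in Mg-EGTA without compound and 100% = EDTA serum blank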
#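 Medium: diluted human serum in Mg2+-EGTA GVB++. Assay system: human serum complement alternative pathway, C3 deposition onto LPS. Also added: Plate-bound LPS. Technique: Anti-C3 ELISA, OD 450 nm. Measure: percent inhibition. Incubation: 1 h at 37 °C. Dosing: 5 µM each compound, pools of ten, 50 µM per pool.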
# HEK293 NFkB inh = inhibitors of the PMA/ionomycin-induced NF-kB reporter in HEK293 cells | HEK-293 NF-kB luciferase reporter, luminescence | inhibition, % at 3 µM | actives 0.21% (n = 62,000);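 active = inhibition above the mean of all tested compounds plus 3 SD, cut at about 40% in these data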;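 also: 0% = stimulated DMSO wells and 100% = 10 µM reference inhibitor 5653914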
#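 Reagent: PMA plus ionomycin mix as NF-kB-activating stimulus. Assay system: NF-kB luciferase reporter HEK-293 cells. Technique: luminescence from luciferase substrate reagent. Incubation: 1 h compound pre-incubation, 16 h PMA/ionomycin at 37 °C. Benchmarks: DMSO only as uninhibited control, 10 µM reference inhibitor as full inhibition. Repeats: tested once.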
# E coli RNAP = blocks E. coli RNA polymerase transcription; P0A8V2; fluorescence transcription assay; inhibition, %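 (tested at 10 µM)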; actives 0.2% (n = 62,000); in the data active = inhibition above about 20%;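 also: 0% = enzyme without compound and 100% = no enzyme blank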
# Target sequence (P0A8V2 whole entry, looked up): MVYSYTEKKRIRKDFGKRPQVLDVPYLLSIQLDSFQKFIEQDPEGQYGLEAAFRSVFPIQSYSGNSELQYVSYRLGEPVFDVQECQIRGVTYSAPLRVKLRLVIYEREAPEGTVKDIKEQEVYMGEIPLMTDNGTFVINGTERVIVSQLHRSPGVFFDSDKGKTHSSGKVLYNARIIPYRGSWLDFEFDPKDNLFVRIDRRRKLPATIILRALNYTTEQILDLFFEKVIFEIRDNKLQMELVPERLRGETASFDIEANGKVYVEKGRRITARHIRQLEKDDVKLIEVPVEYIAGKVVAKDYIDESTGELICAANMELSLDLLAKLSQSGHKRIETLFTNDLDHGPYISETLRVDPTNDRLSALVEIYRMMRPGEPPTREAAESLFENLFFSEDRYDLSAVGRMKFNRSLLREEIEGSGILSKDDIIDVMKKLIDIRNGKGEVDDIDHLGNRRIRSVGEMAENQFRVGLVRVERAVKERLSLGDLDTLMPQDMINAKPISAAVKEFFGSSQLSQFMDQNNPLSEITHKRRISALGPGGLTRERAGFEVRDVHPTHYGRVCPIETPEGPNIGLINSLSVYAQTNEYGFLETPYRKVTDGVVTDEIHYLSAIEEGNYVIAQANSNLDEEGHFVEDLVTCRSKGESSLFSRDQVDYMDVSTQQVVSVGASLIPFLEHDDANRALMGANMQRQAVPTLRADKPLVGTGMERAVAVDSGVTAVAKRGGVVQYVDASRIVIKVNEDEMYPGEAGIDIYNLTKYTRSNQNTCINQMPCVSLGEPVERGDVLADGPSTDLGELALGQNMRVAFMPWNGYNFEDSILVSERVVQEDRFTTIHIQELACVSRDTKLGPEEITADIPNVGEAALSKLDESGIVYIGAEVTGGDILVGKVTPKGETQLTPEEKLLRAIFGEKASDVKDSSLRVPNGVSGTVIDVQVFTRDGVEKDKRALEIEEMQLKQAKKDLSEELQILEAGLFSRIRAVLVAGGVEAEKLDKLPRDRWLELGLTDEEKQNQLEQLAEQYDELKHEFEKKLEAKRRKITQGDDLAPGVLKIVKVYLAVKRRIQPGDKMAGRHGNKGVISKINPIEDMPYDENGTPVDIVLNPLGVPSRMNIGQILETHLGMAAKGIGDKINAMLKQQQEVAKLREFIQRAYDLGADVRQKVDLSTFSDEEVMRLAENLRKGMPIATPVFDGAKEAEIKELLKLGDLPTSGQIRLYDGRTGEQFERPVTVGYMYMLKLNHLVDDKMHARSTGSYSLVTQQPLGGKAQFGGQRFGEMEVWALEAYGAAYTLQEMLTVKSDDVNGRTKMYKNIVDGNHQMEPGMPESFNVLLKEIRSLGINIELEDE
# hDAT+cocaine = changed human dopamine transporter uptake under cocaine IC80; AID 449768; LLC-PK1 hDAT cells, [14C]-dopamine uptake with cocaine IC80; actives deviate in either direction; Q01959; actives 1.3% (n = 110,000); B-score at 10 µM;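 active = Z score or B-score, a plate-position-corrected score, falls beyond the plate's 99.7% confidence bounds, in either direction; inactive = both scores lie inside the 99.7% bounds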;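 also: scored against the spread of the other compound wells on the same plate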
# D1 PAM confirm = D1 receptor (human) allosteric modulation, confirmed | shares compounds with D1 mod | HEK293 D1 CRE-luciferase, dopamine EC30 potentiation; hits give high values | luminescence at 10 µM | actives 88% (n = 2,200);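 active = luminescence in either of two replicates above the same-plate mean plus 3 SD of the low-dose dopamine control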
# D1 no dopamine = D1 (human) signaling in absence of dopamine; shares compounds with D1 mod; HEK293 D1 CRE-luciferase, luminescence, no dopamine; hits give high values; luminescence at 10 µM; actives 0.8% (n = 1,900); AID 646; in the data active = luminescence above about 3900
# Isoprot counter = alters isoproterenol CRE-luciferase response in HEK293 cells; shares compounds with D1 mod; HEK293 D1 CRE-luciferase, isoproterenol EC30 counter-screen; calls only at 10 µM; actives 63% (n = 2,200); AID 647;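 active = luminescence in either replicate above plate mean of wells with a partly effective reference agonist dose plus 3 SD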;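 also: isoproterenol raises cAMP through native beta-adrenoceptor Gs so signal bypasses D1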
# * hit, by the source's call; i = inactive; . = no result shown; + = active, no number. Only a selection was taken, and hits are over-represented in it overall.
SMILES,D1 mod,AP ELISA ortho,HEK293 NFkB inh,E coli RNAP,hDAT+cocaine,D1 PAM confirm,D1 no dopamine,Isoprot counter
O=C(NCCCc1ccccc1)c1ccccc1O,-0.63,4,.,3,1.1,.,.,.
CCOC(=O)N1CCN(c2cc(=O)n(-c3ccc(C)cc3)c(=O)[nH]2)CC1,.,.,.,.,-0.13,.,.,.
Cc1ccc(S(=O)(=O)N2CCOCC2)cc1C(=O)N1c2ccccc2Sc2ccccc21,.,.,.,.,0.14,.,.,.
CCOC(=O)C1=C(N)n2c(s/c(=C\c3cccs3)c2=O)=C(C(=O)OCC)C1c1cccs1 (stereo unspecified),4.6*,6,7,6,-0.31,10396*,1664,+
CCOC(=O)c1sc(NC(C)=O)c(C(=O)OCC)c1C,.,-4,4,7,0.77,.,.,.
COc1ccc(-c2cc(-c3ccccc3O)[nH]n2)cc1OC,3.4*,12,-2,.,-0.12,8764*,1644,+
O=c1cc(-c2ccccc2)c2c([nH]1)CCCC2,5.3*,-3,21,7,-0.37,7876*,1792,i
CCCCNC(=O)C1CCCN1C(=O)Nc1cccc(OC)c1 (stereo unspecified),30*,31,21,1,-0.78,4704,1636,i
Cc1nn(C(=O)Cn2ccc([N+](=O)[O-])n2)c(C)c1Br,.,.,.,.,0.72,.,.,.
O=C(CSCC(=O)N1CCCCC1)Nc1nc(-c2ccccc2)c(-c2ccccc2)s1,.,.,.,.,-0.22,.,.,.
O=C(NC(Cc1ccccc1)C(=O)OCC(=O)N1CCc2ccccc21)c1ccco1 (stereo unspecified),3.1*,-13,26,6,-0.032,5596,1648,i
CCCC(=O)Nc1ccc(NC(=O)C2CC2)cn1,5.3*,12,-5,-5,-0.68,5976*,1712,i
Cc1cccc(NC(=O)c2ccc(N(C)C3CCCCC3)c([N+](=O)[O-])c2)n1,.,.,.,.,-1.1,.,.,.
CCCCCCC1C(C#N)=C(N)OC2=C1C(=O)CC(C)(C)C2 (stereo unspecified),3.7*,11,-2,6,0.23,12024*,1864,+
CCOc1nc(NCc2ccco2)nc(Nc2ccccc2F)n1,.,.,.,.,0.39,.,.,.
CCn1c2ccccc2c2cc(Nc3cc(C)nc4ncnn34)ccc21,7.5*,6,47*,2,0.52,11088*,1852,+
CCO[C@H]1OC(C(=O)O)=C[C@@H](c2ccccc2)[C@@H]1CCCO,.,.,.,.,-0.65,.,.,.
CC1CN(c2ncnc3c2oc2ccccc23)CC(C)O1 (stereo unspecified),5.6*,4,20,3,-0.18,12424*,1820,+
OCC1(O)OC[C@@H](O)[C@H]1O (stereo partly specified),.,.,.,.,-0.93,.,.,.
Cn1c(/C(C#N)=C/C2CC=CCC2)nc2ccccc21 (stereo unspecified),3.8*,.,8,.,-0.53,9264*,1596,i
CCCCn1c2nc3ccccc3nc2c2c(=O)n(C(C)CC)cnc21 (stereo unspecified),10*,16,-1,-8,0.76,11776*,1928,i
COc1cccc(C2=CC(=O)CC(C)(C)C2)n1,.,.,.,.,-1.2,.,.,.
C=CCSc1nc2ccccc2c(=O)[nH]1,3*,10,5,8,0.94,9580*,1792,i
OCCNc1ncnc2c1c(-c1ccccc1)c(-c1ccccc1)n2Cc1ccco1,5.8*,-19,.,5,0.44,8384*,1284,i
CCOc1ccc(NC(=O)CN(Cc2ccccc2)S(C)(=O)=O)cc1,.,.,.,.,0.74,.,.,.
SMILES,D1 mod,AP ELISA ortho,HEK293 NFkB inh,E coli RNAP,hDAT+cocaine,D1 PAM confirm,D1 no dopamine,Isoprot counter
O=C(CN1CCCC1)NCC12CC3CC(CC(C3)C1)C2,0.11,30,-4,5,-2.2,.,.,.
Nc1c(S(=O)(=O)c2cccs2)c2nc3ccccc3nc2n1CC1CCCO1 (stereo unspecified),5.9*,8,22,-5,-0.51,12068*,1576,+
COc1nc(C#N)nc(N(C)C)n1,-4.3,11,6,-1,0.18,.,.,.
Cc1cc(Oc2ccccc2)nc(N)n1,4*,13,21,1,1.3,9044*,.,+
C/C=C/Cn1c(N(C)Cc2ccccc2)nc2c1c(=O)[nH]c(=O)n2C,7.3*,18,10,0,-0.35,21832*,1976,+
CC(=O)SCC[N+](C)(C)C,.,.,.,.,-0.22,.,.,.
O=c1c2cc(N3CCOCC3)ccc2[nH]c(=S)n1CCCN1CCCCCC1,-0.31,12,13,0,0.22,.,.,.
Cc1cccc(NC(=O)Cn2c(=O)n(Cc3ccco3)c(=N)c3c4c(sc32)COC(C)(C)C4)c1,8.9*,13,14,9,0.22,6860*,1656,+
CCOCCSc1nc2c(c(=O)[nH]c(=O)n2C)n1CCCc1ccccc1,5.6*,.,.,5,-0.056,12256*,1704,+
C=CCNc1nc(NCC)nc(N2CCOCC2)n1,.,.,.,.,0.032,.,.,.
FC(F)(F)c1nnc2sc(-c3cccs3)nn12,22*,8,10,9,0.47,10532*,1524,+
Cc1noc(NS(=O)(=O)c2ccc(N/C=C/C(=O)c3ccc4c(c3)OCO4)cc2)c1C,8.5*,23,-10,4,-0.84,13260*,1840,+
O=C(OCCN1C(=O)c2ccccc2C1=O)C1CCN(S(=O)(=O)c2cccs2)CC1,.,5,8,6,-0.0084,.,.,.
COc1cc(NC2c3ncccc3C(=O)N2Cc2ccco2)cc(OC)c1 (stereo unspecified),12*,8,8,6,0.099,14836*,1576,+
CCOc1ccc(N(C(C)C(=O)NCc2ccco2)S(C)(=O)=O)cc1 (stereo unspecified),.,.,.,.,0.032,.,.,.
O=c1c2cn[nH]c2nc(SCc2ccc3c(c2)OCCO3)n1-c1ccccc1,7.9*,-1,8,7,-0.038,11032*,1768,+
O=C(Cn1cnc2ccccc21)OCC(=O)N1CCc2ccccc2C1,-0.093,10,24,-3,1.1,.,.,.
COc1ccc(-c2noc(CCN3C(=O)c4ccccc4C3=O)n2)cc1OC,2.6*,0,12,8,0.12,17536*,1456,i
Cc1nn(-c2ccccc2)c(C)c1C(=O)OCC(=O)N1c2ccccc2NC(=O)C1(C)C,.,.,.,.,0.66,.,.,.
O=C(Cc1coc(-c2ccc(F)cc2)n1)N1CCOCC1,0.16,7,11,-1,0.13,.,.,.
CCn1c2ccccc2c2nnc(SCc3ccc(C(=O)OC)o3)nc21,5.6*,8,12,4,0.48,9356*,1384,+
